Laboratory results as given in ChEMBL document CHEMBL1149538, “A high-throughput assay for O-GlcNAc transferase detects primary sequence preferences in peptide substrates” (Bioorg Med Chem Lett, 2007).
Where a SMILES comes first, the peptide text is derived from it.

Target: T1, UDP-N-acetylglucosamine--peptide N-acetylglucosaminyltransferase 110 kDa subunit (Homo sapiens) (UniProt O15294)
T1 sequence (whole entry): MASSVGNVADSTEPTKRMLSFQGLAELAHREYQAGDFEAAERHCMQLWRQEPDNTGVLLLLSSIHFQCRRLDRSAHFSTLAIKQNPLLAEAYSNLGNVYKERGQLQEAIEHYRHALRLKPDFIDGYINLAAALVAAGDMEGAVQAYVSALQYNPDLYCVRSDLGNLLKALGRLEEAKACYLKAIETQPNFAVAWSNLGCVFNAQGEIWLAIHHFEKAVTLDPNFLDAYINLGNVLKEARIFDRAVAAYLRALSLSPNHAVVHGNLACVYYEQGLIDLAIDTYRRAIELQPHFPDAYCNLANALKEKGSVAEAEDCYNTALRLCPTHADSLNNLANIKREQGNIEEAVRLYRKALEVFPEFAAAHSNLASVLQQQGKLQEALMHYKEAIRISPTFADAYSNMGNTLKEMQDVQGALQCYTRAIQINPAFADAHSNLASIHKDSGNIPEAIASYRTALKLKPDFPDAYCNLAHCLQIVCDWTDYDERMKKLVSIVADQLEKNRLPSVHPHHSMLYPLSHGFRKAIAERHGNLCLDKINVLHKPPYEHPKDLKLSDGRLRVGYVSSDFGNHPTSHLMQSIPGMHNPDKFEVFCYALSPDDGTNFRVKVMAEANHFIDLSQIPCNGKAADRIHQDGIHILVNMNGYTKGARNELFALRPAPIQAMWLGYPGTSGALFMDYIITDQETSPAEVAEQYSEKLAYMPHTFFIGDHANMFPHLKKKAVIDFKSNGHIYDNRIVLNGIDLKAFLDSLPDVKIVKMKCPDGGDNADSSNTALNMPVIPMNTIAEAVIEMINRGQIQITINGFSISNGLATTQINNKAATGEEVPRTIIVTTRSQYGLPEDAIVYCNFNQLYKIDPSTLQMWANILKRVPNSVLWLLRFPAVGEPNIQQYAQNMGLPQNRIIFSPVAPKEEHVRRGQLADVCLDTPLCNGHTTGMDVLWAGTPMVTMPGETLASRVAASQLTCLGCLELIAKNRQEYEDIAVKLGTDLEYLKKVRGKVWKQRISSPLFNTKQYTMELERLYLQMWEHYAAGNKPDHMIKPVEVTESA
Assay: Binding affinity to human OGT expressed in Escherichia coli […] cells assessed as alpha-FLAG-HRP activity relative to alpha-A-crystallin peptide by azido-ELISA
Conditions: BL21-DE3
Method in brief: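 Biotinylated peptides are reacted at saturating levels with Ni-column-purified human OGT from E. coli BL21(DE3), plus UDP-GlcNAz 62.5 μM, MgCl2 12.5 μM and β-mercaptoethanol 1 mM, for 4 h at 37 °C. Reactions are stopped with pH 4.5 sodium acetate and captured on NeutrAvidin. Product is tagged with phosphine-FLAG, detected by anti-FLAG-HRP/TMB at A450, normalized to the parent peptide after Ala-peptide background subtraction. Data are from 3 experiments, each in triplicate.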

SMILES | Activity
CC[C@H](C)[C@H](NC(=O)[C@H](C)N)C(=O)N[C@@H](C)C(=O)N[C@H](C(=O)N[C@@H](CO)C(=O)N[C@@H](CCCNC(=N)N)C(=O)N[C@@H](CCC(=O)O)C(=O)N[C@@H](CCC(=O)O)C(=O)N[C@@H](CCCCN)C(=O)O)C(C)C (H-AIAVSREEK-OH) | 0.1
CC[C@H](C)[C@H](NC(=O)[C@H](C)N)C(=O)N[C@@H](CCC(=O)O)C(=O)N[C@H](C(=O)N[C@@H](CO)C(=O)N[C@@H](CCCNC(=N)N)C(=O)N[C@@H](CCC(=O)O)C(=O)N[C@@H](CCC(=O)O)C(=O)N[C@@H](CCCCN)C(=O)O)C(C)C (H-AIEVSREEK-OH) | 0
CC[C@H](C)[C@H](NC(=O)[C@H](C)N)C(=O)N1CCC[C@H]1C(=O)N[C@H](C(=O)N[C@@H](CO)C(=O)N[C@@H](C)C(=O)N[C@@H](CCC(=O)O)C(=O)N[C@@H](CCC(=O)O)C(=O)N[C@@H](CCCCN)C(=O)O)C(C)C (H-AIPVSAEEK-OH) | 0
CC[C@H](C)[C@H](NC(=O)[C@H](C)N)C(=O)N1CCC[C@H]1C(=O)N[C@H](C(=O)N[C@@H](CO)C(=O)N[C@@H](CCC(=O)O)C(=O)N[C@@H](CCC(=O)O)C(=O)N[C@@H](CCC(=O)O)C(=O)N[C@@H](CCCCN)C(=O)O)C(C)C (H-AIPVSEEEK-OH) | 0
CC[C@H](C)[C@H](NC(=O)[C@H](CO)NC(=O)[C@@H](NC(=O)[C@@H]1CCCN1C(=O)[C@@H](NC(=O)[C@H](C)N)[C@@H](C)CC)C(C)C)C(=O)N[C@@H](CCC(=O)O)C(=O)N[C@@H](CCC(=O)O)C(=O)N[C@@H](CCCCN)C(=O)O (H-AIPVSIEEK-OH) | 0.1
CC[C@H](C)[C@H](NC(=O)[C@H](C)N)C(=O)N1CCC[C@H]1C(=O)N[C@H](C(=O)N[C@@H](CO)C(=O)N1CCC[C@H]1C(=O)N[C@@H](CCC(=O)O)C(=O)N[C@@H](CCC(=O)O)C(=O)N[C@@H](CCCCN)C(=O)O)C(C)C (H-AIPVSPEEK-OH) | 0
CC[C@H](C)[C@H](NC(=O)[C@H](C)N)C(=O)N1CCC[C@H]1C(=O)N[C@H](C(=O)N[C@@H](CO)C(=O)N[C@@H](CCCNC(=N)N)C(=O)N[C@@H](C)C(=O)N[C@@H](CCC(=O)O)C(=O)N[C@@H](CCCCN)C(=O)O)C(C)C (H-AIPVSRAEK-OH) | 5
CC[C@H](C)[C@H](NC(=O)[C@H](C)N)C(=O)N1CCC[C@H]1C(=O)N[C@H](C(=O)N[C@@H](CO)C(=O)N[C@@H](CCCNC(=N)N)C(=O)N[C@@H](CCC(=O)O)C(=O)N[C@@H](C)C(=O)N[C@@H](CCCCN)C(=O)O)C(C)C (H-AIPVSREAK-OH) | 0.6
CC[C@H](C)[C@H](NC(=O)[C@H](CCC(=O)O)NC(=O)[C@H](CCCNC(=N)N)NC(=O)[C@H](CO)NC(=O)[C@@H](NC(=O)[C@@H]1CCCN1C(=O)[C@@H](NC(=O)[C@H](C)N)[C@@H](C)CC)C(C)C)C(=O)N[C@@H](CCCCN)C(=O)O (H-AIPVSREIK-OH) | 0.1
CC[C@H](C)[C@H](NC(=O)[C@H](C)N)C(=O)N1CCC[C@H]1C(=O)N[C@H](C(=O)N[C@@H](CO)C(=O)N[C@@H](CCCNC(=N)N)C(=O)N[C@@H](CCC(=O)O)C(=O)N1CCC[C@H]1C(=O)N[C@@H](CCCCN)C(=O)O)C(C)C (H-AIPVSREPK-OH) | 0.3
CC[C@H](C)[C@H](NC(=O)[C@H](C)N)C(=O)N1CCC[C@H]1C(=O)N[C@H](C(=O)N[C@@H](CO)C(=O)N[C@@H](CCCNC(=N)N)C(=O)N1CCC[C@H]1C(=O)N[C@@H](CCC(=O)O)C(=O)N[C@@H](CCCCN)C(=O)O)C(C)C (H-AIPVSRPEK-OH) | 4.7
CC(C)[C@H](NC(=O)[C@@H]1CCCN1C(=O)[C@@H]1CCCN1C(=O)[C@H](C)N)C(=O)N[C@@H](CO)C(=O)N[C@@H](CCCNC(=N)N)C(=O)N[C@@H](CCC(=O)O)C(=O)N[C@@H](CCC(=O)O)C(=O)N[C@@H](CCCCN)C(=O)O (H-APPVSREEK-OH) | 0.1
CC[C@H](C)[C@H](N)C(=O)N[C@H](C(=O)N1CCC[C@H]1C(=O)N[C@H](C(=O)N[C@@H](CO)C(=O)N[C@@H](CCCNC(=N)N)C(=O)N[C@@H](CCC(=O)O)C(=O)N[C@@H](CCC(=O)O)C(=O)N[C@@H](CCCCN)C(=O)O)C(C)C)[C@@H](C)CC (H-IIPVSREEK-OH) | 1.6

More lines, now with the values ahead:

Activity | SMILES
0.4 | CC(C)[C@H](NC(=O)[C@@H]1CCCN1C(=O)[C@H](C)NC(=O)[C@H](C)N)C(=O)N[C@@H](CO)C(=O)N[C@@H](CCCNC(=N)N)C(=O)N[C@@H](CCC(=O)O)C(=O)N[C@@H](CCC(=O)O)C(=O)N[C@@H](CCCCN)C(=O)O (H-AAPVSREEK-OH)
0.5 | CC(C)[C@H](NC(=O)[C@@H]1CCCN1C(=O)[C@H](CCC(=O)O)NC(=O)[C@H](C)N)C(=O)N[C@@H](CO)C(=O)N[C@@H](CCCNC(=N)N)C(=O)N[C@@H](CCC(=O)O)C(=O)N[C@@H](CCC(=O)O)C(=O)N[C@@H](CCCCN)C(=O)O (H-AEPVSREEK-OH)
0.1 | CC[C@H](C)[C@H](NC(=O)[C@H](C)N)C(=O)N1CCC[C@H]1C(=O)N[C@@H](C)C(=O)N[C@@H](CO)C(=O)N[C@@H](CCCNC(=N)N)C(=O)N[C@@H](CCC(=O)O)C(=O)N[C@@H](CCC(=O)O)C(=O)N[C@@H](CCCCN)C(=O)O (H-AIPASREEK-OH)
0.2 | CC[C@H](C)[C@H](NC(=O)[C@H](C)N)C(=O)N1CCC[C@H]1C(=O)N[C@@H](CCC(=O)O)C(=O)N[C@@H](CO)C(=O)N[C@@H](CCCNC(=N)N)C(=O)N[C@@H](CCC(=O)O)C(=O)N[C@@H](CCC(=O)O)C(=O)N[C@@H](CCCCN)C(=O)O (H-AIPESREEK-OH)
0.3 | CC[C@H](C)[C@H](NC(=O)[C@@H]1CCCN1C(=O)[C@@H](NC(=O)[C@H](C)N)[C@@H](C)CC)C(=O)N[C@@H](CO)C(=O)N[C@@H](CCCNC(=N)N)C(=O)N[C@@H](CCC(=O)O)C(=O)N[C@@H](CCC(=O)O)C(=O)N[C@@H](CCCCN)C(=O)O (H-AIPISREEK-OH)
0.1 | CC[C@H](C)[C@H](NC(=O)[C@H](C)N)C(=O)N1CCC[C@H]1C(=O)N1CCC[C@H]1C(=O)N[C@@H](CO)C(=O)N[C@@H](CCCNC(=N)N)C(=O)N[C@@H](CCC(=O)O)C(=O)N[C@@H](CCC(=O)O)C(=O)N[C@@H](CCCCN)C(=O)O (H-AIPPSREEK-OH)
0 | CC[C@H](C)[C@H](NC(=O)[C@H](C)N)C(=O)N1CCC[C@H]1C(=O)N[C@@H](CCCNC(=N)N)C(=O)N[C@@H](CO)C(=O)N[C@@H](CCCNC(=N)N)C(=O)N[C@@H](CCC(=O)O)C(=O)N[C@@H](CCC(=O)O)C(=O)N[C@@H](CCCCN)C(=O)O (H-AIPRSREEK-OH)
1 | CC[C@H](C)[C@H](NC(=O)[C@H](C)N)C(=O)N1CCC[C@H]1C(=O)N[C@H](C(=O)N[C@@H](CO)C(=O)N[C@@H](CCCNC(=N)N)C(=O)N[C@@H](CCC(=O)O)C(=O)N[C@@H](CCC(=O)O)C(=O)N[C@@H](CCCCN)C(=O)O)C(C)C (H-AIPVSREEK-OH)
0.2 | CC[C@H](C)[C@H](NC(=O)[C@H](C)N)C(=O)N1CCC[C@H]1C(=O)N[C@H](C(=O)N[C@@H](CO)C(=O)N[C@@H](CCCNC(=N)N)C(=O)N[C@@H](CCC(=O)O)C(=O)N[C@@H](CCCNC(=N)N)C(=O)N[C@@H](CCCCN)C(=O)O)C(C)C (H-AIPVSRERK-OH)
0.6 | CC[C@H](C)[C@H](NC(=O)[C@H](C)N)C(=O)N1CCC[C@H]1C(=O)N[C@H](C(=O)N[C@@H](CO)C(=O)N[C@@H](CCCNC(=N)N)C(=O)N[C@@H](CCCNC(=N)N)C(=O)N[C@@H](CCC(=O)O)C(=O)N[C@@H](CCCCN)C(=O)O)C(C)C (H-AIPVSRREK-OH)
0.2 | CC[C@H](C)[C@H](NC(=O)[C@H](C)N)C(=O)N[C@@H](CCCNC(=N)N)C(=O)N[C@H](C(=O)N[C@@H](CO)C(=O)N[C@@H](CCCNC(=N)N)C(=O)N[C@@H](CCC(=O)O)C(=O)N[C@@H](CCC(=O)O)C(=O)N[C@@H](CCCCN)C(=O)O)C(C)C (H-AIRVSREEK-OH)
0 | CC(C)[C@H](NC(=O)[C@@H]1CCCN1C(=O)[C@H](CCCNC(=N)N)NC(=O)[C@H](C)N)C(=O)N[C@@H](CO)C(=O)N[C@@H](CCCNC(=N)N)C(=O)N[C@@H](CCC(=O)O)C(=O)N[C@@H](CCC(=O)O)C(=O)N[C@@H](CCCCN)C(=O)O (H-ARPVSREEK-OH)
1 | CC[C@H](C)[C@H](NC(=O)[C@@H](N)CCC(=O)O)C(=O)N1CCC[C@H]1C(=O)N[C@H](C(=O)N[C@@H](CO)C(=O)N[C@@H](CCCNC(=N)N)C(=O)N[C@@H](CCC(=O)O)C(=O)N[C@@H](CCC(=O)O)C(=O)N[C@@H](CCCCN)C(=O)O)C(C)C (H-EIPVSREEK-OH)
